Reference: paper PMC6980386 (Traffic (Copenhagen, Denmark), 2019)
pIC50: −log10 of the molar value.

Columns and labels:
FL huCD4 V28K = assay: CADA down-modulation of cellular huCD4; assay type: cell-based, human; conditions: HEK293T, 48h
How it was run: (§1)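 HEK293T cells, seeded overnight in DMEM with 10% serum, 1 mM sodium pyruvate and 0.075% NaHCO₃, were lipofected with full-length human CD4 (WT or mutant). Test compound in DMSO was added 6 h post-transfection as 1:5 serial dilutions (50–0.016 μM) for 48 h. Surface CD4 was stained with FITC/APC anti-CD4 (SK3) and read by flow cytometry. IC50 is 50% of the untreated signal, from four-parameter fits of ≥3 replicate experiments. FC is mutant/WT mean IC50.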

huCD4_1–32-YFP K27A = assay: CADA inhibition of huCD4_1–32-YFP secretion; assay type: cell-based, human
How it was run: (§2)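 HEK293T cells were grown in DMEM with 10% FBS and 10 mM HEPES, seeded and left to adhere overnight, then transiently transfected with plasmid by Lipofectamine. Test compound was added 6 h after transfection as a 1:5 serial dilution (50 to 0.016 μM) for 48 h. Secreted YFP in the supernatant was captured on GFP-Trap magnetic beads for 1 h, washed with PBS and measured by flow cytometry. IC50 is the concentration that halves the signal relative to the untreated control, taken from a four-parameter fit of at least three replicate experiments. FC is the mutant mean IC50 divided by the WT mean IC50.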

FL huCD4 K27R = FL huCD4 K27R (Homo sapiens, UniProt P01730, K27R); assay: CADA down-modulation of cellular huCD4; assay type: cell-based; conditions: HEK293T, 48h
How it was run: as §1

huCD4_1–32-YFP K26A = huCD4_1–32-YFP K26A (Homo sapiens, UniProt P01730, K26A); assay: CADA inhibition of huCD4_1–32-YFP secretion; assay type: cell-based
How it was run: as §2

huCD4_1–32-YFP G4A = huCD4_1–32-YFP G4A (Homo sapiens, UniProt P01730, G4A); assay: CADA inhibition of huCD4_1–32-YFP secretion; assay type: cell-based
How it was run: as §2

FL huCD4 K27E = FL huCD4 K27E (Homo sapiens, UniProt P01730, K27E); assay: CADA down-modulation of cellular huCD4; assay type: cell-based; conditions: HEK293T, 48h
How it was run: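 Transient transfection of HEK293T cells (Lipofectamine), seeded the night before. Test compound added 6 h post-transfection as a serial 1:5 dilution from 50 to 0.016 μM, then 48 h culture. Surface CD4 stained with FITC- or APC-labelled anti-human CD4 (clone SK3) and read by flow cytometry. IC50 is the concentration reducing signal to 50% of untreated control, interpolated from four-parameter curves (≥3 replicate experiments; 95% CI).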

huCD4_1–32-YFP K32A = huCD4_1–32-YFP K32A (Homo sapiens, UniProt P01730, K32A); assay: CADA inhibition of huCD4_1–32-YFP secretion; assay type: cell-based; conditions: read-out: Secreted YFP IC50 (μM) Mean, HEK293T, CADA 48h
How it was run: as §2

FL huCD4 V28A = FL huCD4 V28A (Homo sapiens, UniProt P01730, V28A); assay: CADA down-modulation of cellular huCD4; assay type: cell-based
How it was run: as §1

huCD4_1–32-YFP L11A = huCD4_1–32-YFP L11A (Homo sapiens, UniProt P01730, L11A); assay: CADA inhibition of huCD4_1–32-YFP secretion; assay type: cell-based
How it was run: as §2

huCD4_1–32-YFP L16A = huCD4_1–32-YFP L16A (Homo sapiens, UniProt P01730, L16A); assay: CADA inhibition of huCD4_1–32-YFP secretion; assay type: cell-based
How it was run: as §2

[1] = target: truncated huCD4 D1D2 K26A (Homo sapiens, UniProt P01730, K26A); assay: Cell-free in vitro translation and translocation; assay type: biochemical
How it was run: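 Proteinase K protection 30 min on ice, quenched with PMSF. Pellets washed in low-salt buffer (HEPES pH 7.6), then SDS-PAGE and phosphor imaging. Translocation normalised to untreated WT. Two to five independent experiments; Welch's t test.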

huCD4_1–32-YFP T23A = huCD4_1–32-YFP T23A (Homo sapiens, UniProt P01730, T23A); assay: CADA inhibition of huCD4_1–32-YFP secretion; assay type: cell-based
How it was run: as §2

huCD4_1–32-YFP R8A = huCD4_1–32-YFP R8A (Homo sapiens, UniProt P01730, R8A); assay: CADA inhibition of huCD4_1–32-YFP secretion; assay type: cell-based; conditions: read-out: Secreted YFP IC50 (μM) Mean, HEK293T, CADA 48h
How it was run: as §2

huCD4_1–32-YFP N2A = huCD4_1–32-YFP N2A (Homo sapiens, UniProt P01730, N2A); assay: CADA inhibition of huCD4_1–32-YFP secretion; assay type: cell-based
How it was run: as §2

FL huCD4 P6A = FL huCD4 P6A (Homo sapiens, UniProt P01730, P6A); assay: CADA down-modulation of cellular huCD4; assay type: cell-based
How it was run: as §1

FL huCD4 K33A = FL huCD4 K33A (Homo sapiens, UniProt P01730, K33A); assay: CADA down-modulation of cellular huCD4; assay type: cell-based; conditions: HEK293T, 48h
How it was run: as §1

FL huCD4 G25A = FL huCD4 G25A (Homo sapiens, UniProt P01730, G25A); assay: CADA down-modulation of cellular huCD4; assay type: cell-based
How it was run: as §1

[2] = target: truncated huCD4 D1D2 L18A (Homo sapiens, UniProt P01730, L18A); assay: Cell-free in vitro translation and translocation; assay type: biochemical; conditions: 15 μM CADA
How it was run: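 Truncated huCD4 D1D2 (lacking glycosylation sites and membrane anchor) was made by PCR and transcribed with T7. Proteinase K protection ran 30 min on ice and was quenched with PMSF. Products were separated by SDS-PAGE and imaged by phosphor imaging. The SP-cleaved band was normalised to the matching control. Data are from 2–5 independent experiments, compared with WT by Welch t test.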

huCD4_1–32-YFP Q24A = huCD4_1–32-YFP Q24A (Homo sapiens, UniProt P01730, Q24A); assay: CADA inhibition of huCD4_1–32-YFP secretion; assay type: cell-based
How it was run: as §2

FL huCD4 P20L = FL huCD4 P20L (Homo sapiens, UniProt P01730, P20L); assay: CADA down-modulation of cellular huCD4; assay type: cell-based; conditions: HEK293T, 48h
How it was run: as §1

FL huCD4 G4A = FL huCD4 G4A (Homo sapiens, UniProt P01730, G4A); assay: CADA down-modulation of cellular huCD4; assay type: cell-based
How it was run: as §1

FL huCD4 K26R = FL huCD4 K26R (Homo sapiens, UniProt P01730, K26R); assay: CADA down-modulation of cellular huCD4; assay type: cell-based; conditions: HEK293T, 48h
How it was run: as §1

FL huCD4 L30A = FL huCD4 L30A (Homo sapiens, UniProt P01730, L30A); assay: CADA down-modulation of cellular huCD4; assay type: cell-based
How it was run: as §1

[3] = + less, − more sensitive to CADA
[4] = read-out: Secreted YFP IC50 (μM) Mean, HEK293T, CADA 48h
[5] = read-out: Cellular huCD4 IC50 (μM) Mean, HEK293T, CADA 48h

C=C1CN(S(=O)(=O)c2ccc(C)cc2)CCCN(Cc2ccccc2)CCCN(S(=O)(=O)c2ccc(C)cc2)C1 [CADA, Cyclotriazadisulfonamide]
increase in sensitivity to CADA (smaller IC50) relative to WT (FL huCD4 V28K): more than 3 fold | Secreted YFP FC (fold change of mean IC50 relative to WT) (huCD4_1–32-YFP K27A; [3]): >+39 | IC50 (huCD4_1–32-YFP K27A; [4]): > 50 µM | sensitivity to CADA (FL huCD4 K27R): kept full sensitivity to CADA | Secreted YFP FC (fold change of mean IC50 relative to WT) (huCD4_1–32-YFP K26A; [3]): >+39 | IC50 (huCD4_1–32-YFP K26A; [4]): > 50 µM | Secreted YFP FC (fold change of mean IC50 relative to WT) (huCD4_1–32-YFP G4A; [3]): −1.4 | IC50 (huCD4_1–32-YFP G4A; [4]): 0.91 µM | sensitivity to CADA (FL huCD4 K27E): copied the alanine substitution phenotypes | IC50 (huCD4_1–32-YFP K32A): 17.6 µM | Cellular huCD4 FC (fold change of mean IC50 relative to WT) (FL huCD4 V28A; [3]): 1.00 | IC50 (FL huCD4 V28A; [5]): 0.54 µM | Secreted YFP FC (fold change of mean IC50 relative to WT) (huCD4_1–32-YFP L11A; [3]): −3.3 | IC50 (huCD4_1–32-YFP L11A; [4]): 0.38 µM | Secreted YFP FC (fold change of mean IC50 relative to WT) (huCD4_1–32-YFP L16A; [3]): −3.2 | IC50 (huCD4_1–32-YFP L16A; [4]): 0.4 µM | sensitivity of translocation towards CADA compared to WT ([1]; 15 μM CADA): significantly reduced sensitivity to CADA | effect of CADA on co-translational translocation ([1]; increasing doses of CADA): still responded to CADA, although to a lesser extent as compared to WT huCD4 | Secreted YFP FC (fold change of mean IC50 relative to WT) (huCD4_1–32-YFP T23A; [3]): +1.9 | IC50 (huCD4_1–32-YFP T23A; [4]): 2.36 µM | IC50 (huCD4_1–32-YFP R8A): > 50 µM | Secreted YFP FC (fold change of mean IC50 relative to WT) (huCD4_1–32-YFP N2A; [3]): −3.3 | IC50 (huCD4_1–32-YFP N2A; [4]): 0.39 µM | Cellular huCD4 FC (fold change of mean IC50 relative to WT) (FL huCD4 P6A; [3]): +1.8 | IC50 (FL huCD4 P6A; [5]): 0.96 µM | pIC50 (FL huCD4 K33A): < 4.30 | Cellular huCD4 FC (fold change of mean IC50 relative to WT) (FL huCD4 G25A; [3]): +1.1 | IC50 (FL huCD4 G25A; [5]): 0.61 µM | sensitivity of translocation towards CADA compared to WT [2]: higher sensitivity towards CADA | Secreted YFP FC (fold change of mean IC50 relative to WT) (huCD4_1–32-YFP Q24A; [3]): +3.3 | IC50 (huCD4_1–32-YFP Q24A; [4]): 4.22 µM | sensitivity to CADA (FL huCD4 P20L): completely resistant to CADA | Cellular huCD4 FC (fold change of mean IC50 relative to WT) (FL huCD4 G4A; [3]): −1.5 | IC50 (FL huCD4 G4A; [5]): 0.35 µM | sensitivity to CADA (FL huCD4 K26R): kept full sensitivity to CADA | Cellular huCD4 FC (fold change of mean IC50 relative to WT) (FL huCD4 L30A; [3]): +1.6 | IC50 (FL huCD4 L30A; [5]): 0.84 µM
